Data reported in ChEMBL document CHEMBL3779805, “Orally bioavailable pyridine and pyrimidine-based Factor XIa inhibitors: Discovery of the methyl N-phenyl carbamate P2 prime group” (Bioorg Med Chem, 2016).
One block for each compound: values may come before it.

Columns and labels:
[1] = Volume of distribution at steady state in beagle dog plasma at 0.4 mg/kg, iv and 0.8 mg/kg, po by LC-MS/MS method; assay type: ADME, organism-based, Canis lupus familiaris; settings: read-out: Vdss
Method in brief: (§1)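 Dogs dosed iv and po in N-in-1 (cassette) format. The same vehicle was used for both routes: 70% water, 10% ethanol, 10% dimethylacetamide, 10% polypropylene glycol.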

[2] = Oral bioavailability in beagle dog plasma at 0.8 mg/kg by LC-MS/MS method; assay type: ADME, organism-based, Canis lupus familiaris; method in brief: as §1
[3] = AUC in beagle dog plasma at 0.4 mg/kg, iv and 0.8 mg/kg, po by LC-MS/MS method; assay type: ADME, organism-based, Canis lupus familiaris; method in brief: as §1
Coagulation factor XI = Coagulation factor XI (Homo sapiens, UniProt P03951)
Coagulation factor XI, sequence (P03951 19-387 limits assumed): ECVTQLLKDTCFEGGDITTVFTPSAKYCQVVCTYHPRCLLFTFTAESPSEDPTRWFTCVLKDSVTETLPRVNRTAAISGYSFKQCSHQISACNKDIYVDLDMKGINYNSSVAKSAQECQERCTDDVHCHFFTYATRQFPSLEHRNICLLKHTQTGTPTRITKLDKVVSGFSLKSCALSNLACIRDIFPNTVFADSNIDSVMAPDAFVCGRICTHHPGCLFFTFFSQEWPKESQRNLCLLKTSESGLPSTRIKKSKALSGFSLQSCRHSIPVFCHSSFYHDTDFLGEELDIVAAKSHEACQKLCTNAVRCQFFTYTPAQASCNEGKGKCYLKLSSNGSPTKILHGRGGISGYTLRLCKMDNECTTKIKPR
Coagulation factor XI, sequence (P03951 388-625 limits assumed): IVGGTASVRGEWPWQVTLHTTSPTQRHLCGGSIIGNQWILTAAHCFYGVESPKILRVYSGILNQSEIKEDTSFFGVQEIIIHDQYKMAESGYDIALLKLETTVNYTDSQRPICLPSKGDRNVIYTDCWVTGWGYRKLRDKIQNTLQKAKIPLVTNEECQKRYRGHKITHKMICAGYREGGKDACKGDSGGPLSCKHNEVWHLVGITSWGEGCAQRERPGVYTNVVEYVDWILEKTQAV

Plasma = test: Anticoagulant activity in human plasma assessed as concentration required for 50% increase in activated partial thromboplastin time by automated coagulation analyzer; assay type: functional
Method in brief: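 aPTT clotting assay in pooled normal human plasma on an automated coagulation analyzer with commercial reagents. EC1.5x is the inhibitor plasma concentration giving a 50% increase in clotting time over the no-inhibitor control.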

[4] = Clearance in beagle dog plasma at 0.4 mg/kg, iv and 0.8 mg/kg, po administered in cassette format by LC-MS/MS method; assay type: ADME, organism-based, Canis lupus familiaris; method in brief: as §1
[5] = Half life in beagle dog plasma at 0.4 mg/kg, iv and 0.8 mg/kg, po by LC-MS/MS method; assay type: ADME, organism-based, Canis lupus familiaris; method in brief: as §1
[6] = Volume of distribution at steady state in beagle dog plasma at 0.19 mg/kg, iv and 0.19 mg/kg, po by LC-MS/MS method; assay type: ADME, organism-based, Canis lupus familiaris; settings: read-out: Vdss; method in brief: as §1
[7] = Oral bioavailability in beagle dog plasma at 0.19 mg/kg by LC-MS/MS method; assay type: ADME, organism-based, Canis lupus familiaris; method in brief: as §1
[8] = AUC in beagle dog plasma at 0.19 mg/kg, iv and 0.19 mg/kg, po by LC-MS/MS method; assay type: ADME, organism-based, Canis lupus familiaris; method in brief: as §1
[9] = Clearance in beagle dog plasma at 0.19 mg/kg, iv and 0.19 mg/kg, po administered in cassette format by LC-MS/MS method; assay type: ADME, organism-based, Canis lupus familiaris; method in brief: as §1
[10] = Half life in beagle dog plasma at 0.19 mg/kg, iv and 0.19 mg/kg, po by LC-MS/MS method; assay type: ADME, organism-based, Canis lupus familiaris; method in brief: as §1
[11] = Volume of distribution at steady state in beagle dog plasma at 0.25 mg/kg, iv and 0.2 mg/kg, po by LC-MS/MS method; assay type: ADME, organism-based, Canis lupus familiaris; settings: read-out: Vdss; method in brief: as §1
[12] = Oral bioavailability in beagle dog plasma at 0.2 mg/kg by LC-MS/MS method; assay type: ADME, organism-based, Canis lupus familiaris; method in brief: as §1
[13] = AUC in beagle dog plasma at 0.25 mg/kg, iv and 0.2 mg/kg, po by LC-MS/MS method; assay type: ADME, organism-based, Canis lupus familiaris; method in brief: as §1
Canis familiaris [14] = test: AUC in beagle dog plasma at 1 mg/kg, po dosed in discrete format by LC-MS/MS method; assay type: ADME, organism-based, Canis lupus familiaris; settings: in vivo
Method in brief: (§2)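 Discrete oral dosing in dog at 1 mpk. Oral vehicle: 70% PEG400, 20% TPGS, 10% ethanol.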

Coagulation factor X = Coagulation factor X (Homo sapiens, UniProt P00742); test: Inhibition of human coagulation factor 10a assessed as reduction in release of p-nitroaniline after 10 to 120 mins by Michaelis-Menten equation analysis
Coagulation factor X, sequence (P00742 41-179 limits assumed): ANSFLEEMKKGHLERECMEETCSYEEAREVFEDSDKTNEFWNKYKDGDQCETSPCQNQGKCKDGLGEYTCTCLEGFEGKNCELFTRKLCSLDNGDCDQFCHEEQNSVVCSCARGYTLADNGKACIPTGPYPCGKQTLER
Coagulation factor X, sequence (P00742 235-488 limits assumed): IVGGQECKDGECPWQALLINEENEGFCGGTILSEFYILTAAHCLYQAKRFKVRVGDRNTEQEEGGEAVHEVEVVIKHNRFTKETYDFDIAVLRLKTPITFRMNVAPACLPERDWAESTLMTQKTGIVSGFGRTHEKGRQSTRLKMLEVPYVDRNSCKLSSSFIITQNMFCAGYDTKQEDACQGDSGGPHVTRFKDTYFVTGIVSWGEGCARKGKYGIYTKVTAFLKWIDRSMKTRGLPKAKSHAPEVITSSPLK
Method in brief: (§3)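 Purified human enzymes with commercial synthetic peptide substrates. IC50 from 4–11 inhibitor concentrations, run in duplicate at a fixed substrate concentration (standard error <20%). Ki = IC50/(1+S/Km), assuming competitive inhibition.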

Prothrombin = Prothrombin (Homo sapiens, UniProt P00734); test: Inhibition of human coagulation thrombin assessed as reduction in release of p-nitroaniline after 10 to 120 mins by Michaelis-Menten equation analysis; method in brief: as §3
Trypsin = Trypsin (Homo sapiens, UniProt P07477+P07478+P35030); test: Inhibition of human coagulation trypsin assessed as reduction in release of p-nitroaniline after 10 to 120 mins by Michaelis-Menten equation analysis; assay type: protein assay; method in brief: as §3
Plasma kallikrein = Plasma kallikrein (Homo sapiens, UniProt P03952); test: Inhibition of human plasma kallikrein assessed as reduction in release of p-nitroaniline after 10 to 120 mins by Michaelis-Menten equation analysis; assay type: cell-free; method in brief: as §3
Plasma kallikrein, sequence (P03952 20-390 limits assumed): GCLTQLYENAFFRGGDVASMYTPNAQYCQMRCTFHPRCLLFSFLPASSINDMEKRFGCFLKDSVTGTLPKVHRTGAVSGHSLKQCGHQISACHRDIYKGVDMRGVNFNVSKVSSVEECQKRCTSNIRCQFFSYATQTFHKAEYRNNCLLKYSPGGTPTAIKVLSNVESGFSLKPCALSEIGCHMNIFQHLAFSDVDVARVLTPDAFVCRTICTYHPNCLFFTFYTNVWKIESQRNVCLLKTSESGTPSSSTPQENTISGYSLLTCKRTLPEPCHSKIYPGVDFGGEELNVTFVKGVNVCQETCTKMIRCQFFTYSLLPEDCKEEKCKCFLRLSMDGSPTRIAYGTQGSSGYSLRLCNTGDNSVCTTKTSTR
Plasma kallikrein, sequence (P03952 391-638 limits assumed): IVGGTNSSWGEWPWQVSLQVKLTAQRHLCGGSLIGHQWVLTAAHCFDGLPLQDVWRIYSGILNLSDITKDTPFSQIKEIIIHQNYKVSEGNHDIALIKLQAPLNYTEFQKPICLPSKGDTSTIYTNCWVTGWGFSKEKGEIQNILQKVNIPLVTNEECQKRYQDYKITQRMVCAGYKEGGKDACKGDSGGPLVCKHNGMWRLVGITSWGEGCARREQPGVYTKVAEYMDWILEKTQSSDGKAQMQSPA

[15] = target: Vitamin K-dependent protein C (Homo sapiens, UniProt P04070); test: Inhibition of human activated protein C assessed as reduction in release of p-nitroaniline after 10 to 120 mins by Michaelis-Menten equation analysis; method in brief: as §3
Vitamin K-dependent protein C, sequence (P04070 43-197 limits assumed): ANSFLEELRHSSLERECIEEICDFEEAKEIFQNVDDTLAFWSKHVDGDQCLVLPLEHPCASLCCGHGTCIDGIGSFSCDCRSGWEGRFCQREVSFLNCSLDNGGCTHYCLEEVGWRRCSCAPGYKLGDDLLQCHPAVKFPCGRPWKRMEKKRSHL
Vitamin K-dependent protein C, sequence (P04070 212-461 limits assumed): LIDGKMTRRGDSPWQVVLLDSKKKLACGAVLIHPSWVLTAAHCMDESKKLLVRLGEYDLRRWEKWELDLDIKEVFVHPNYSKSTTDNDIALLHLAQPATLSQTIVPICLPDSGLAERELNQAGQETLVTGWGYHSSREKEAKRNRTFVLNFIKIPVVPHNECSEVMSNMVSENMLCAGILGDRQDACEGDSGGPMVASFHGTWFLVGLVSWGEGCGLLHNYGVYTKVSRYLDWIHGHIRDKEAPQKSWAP

Plasminogen = Plasminogen (Homo sapiens, UniProt P00747); test: Inhibition of human plasmin assessed as reduction in release of p-nitroaniline after 10 to 120 mins by Michaelis-Menten equation analysis; method in brief: as §3
Plasminogen, sequence (P00747 97-580 limits assumed): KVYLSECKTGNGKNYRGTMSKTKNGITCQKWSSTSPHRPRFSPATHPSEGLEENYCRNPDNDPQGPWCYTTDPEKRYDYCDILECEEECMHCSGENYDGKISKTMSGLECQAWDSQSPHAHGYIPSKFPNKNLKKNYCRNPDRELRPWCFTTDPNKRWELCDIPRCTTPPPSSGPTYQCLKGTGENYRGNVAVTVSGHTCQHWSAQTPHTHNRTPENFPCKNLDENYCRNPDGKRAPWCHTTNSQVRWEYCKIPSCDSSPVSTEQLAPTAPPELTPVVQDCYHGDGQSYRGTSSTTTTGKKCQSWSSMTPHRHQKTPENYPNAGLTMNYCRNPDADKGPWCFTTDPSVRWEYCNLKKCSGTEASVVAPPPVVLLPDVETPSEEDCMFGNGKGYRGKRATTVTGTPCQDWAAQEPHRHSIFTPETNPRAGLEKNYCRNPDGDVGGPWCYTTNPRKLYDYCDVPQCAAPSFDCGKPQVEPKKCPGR
Plasminogen, sequence (P00747 581-810 limits assumed): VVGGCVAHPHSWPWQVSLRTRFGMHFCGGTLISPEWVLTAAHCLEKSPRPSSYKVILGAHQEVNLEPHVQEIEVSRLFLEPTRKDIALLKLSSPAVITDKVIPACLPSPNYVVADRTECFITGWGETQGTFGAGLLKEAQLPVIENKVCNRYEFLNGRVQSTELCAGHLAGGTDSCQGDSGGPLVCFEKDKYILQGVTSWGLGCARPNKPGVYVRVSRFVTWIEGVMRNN

[16] = target: Tissue-type plasminogen activator (Homo sapiens, UniProt P00750); test: Inhibition of human TPA assessed as reduction in release of p-nitroaniline after 10 to 120 mins by Michaelis-Menten equation analysis; method in brief: as §3
Tissue-type plasminogen activator, sequence (P00750 whole entry): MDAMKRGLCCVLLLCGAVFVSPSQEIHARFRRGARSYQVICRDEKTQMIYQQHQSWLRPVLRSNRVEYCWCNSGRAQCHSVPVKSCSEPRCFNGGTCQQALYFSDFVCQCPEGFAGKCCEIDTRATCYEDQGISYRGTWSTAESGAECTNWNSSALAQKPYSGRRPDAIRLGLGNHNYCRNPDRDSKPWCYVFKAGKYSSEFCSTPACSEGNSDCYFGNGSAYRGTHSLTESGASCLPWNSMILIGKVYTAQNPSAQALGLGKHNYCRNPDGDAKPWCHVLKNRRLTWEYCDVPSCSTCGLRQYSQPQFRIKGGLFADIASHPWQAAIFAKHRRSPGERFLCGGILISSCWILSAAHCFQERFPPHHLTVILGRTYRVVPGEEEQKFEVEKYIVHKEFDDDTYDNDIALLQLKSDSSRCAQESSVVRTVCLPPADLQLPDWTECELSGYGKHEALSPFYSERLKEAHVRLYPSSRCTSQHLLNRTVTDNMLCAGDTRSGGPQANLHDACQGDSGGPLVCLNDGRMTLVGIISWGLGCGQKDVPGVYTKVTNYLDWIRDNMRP

[17] = target: Urokinase-type plasminogen activator (Homo sapiens, UniProt P00749); test: Inhibition of human urokinase assessed as reduction in release of p-nitroaniline after 10 to 120 mins by Michaelis-Menten equation analysis; method in brief: as §3
[18] = Inhibition of human […] chymotrypsin assessed as reduction in release of p-nitroaniline after 10 to 120 mins by Michaelis-Menten equation analysis
Coagulation factor VII = target: T1, Coagulation factor VII (Homo sapiens, UniProt P08709); test: Inhibition of human coagulation factor 7a assessed as reduction in release of p-nitroaniline after 10 to 120 mins by Michaelis-Menten equation analysis; method in brief: as §3
T1 sequence (P08709 whole entry): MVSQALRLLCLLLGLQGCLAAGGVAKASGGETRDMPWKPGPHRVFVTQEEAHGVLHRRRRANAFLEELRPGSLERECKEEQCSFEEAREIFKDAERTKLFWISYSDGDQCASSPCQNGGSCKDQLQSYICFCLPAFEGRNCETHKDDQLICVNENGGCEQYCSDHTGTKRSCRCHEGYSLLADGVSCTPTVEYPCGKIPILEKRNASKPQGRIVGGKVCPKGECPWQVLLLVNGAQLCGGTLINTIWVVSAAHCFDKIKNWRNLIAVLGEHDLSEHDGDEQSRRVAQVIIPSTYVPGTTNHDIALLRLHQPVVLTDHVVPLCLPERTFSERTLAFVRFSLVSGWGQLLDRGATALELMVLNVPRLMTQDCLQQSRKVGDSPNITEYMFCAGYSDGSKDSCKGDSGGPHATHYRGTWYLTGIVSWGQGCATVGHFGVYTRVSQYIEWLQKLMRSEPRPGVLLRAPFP

Canis familiaris [19] = test: Oral bioavailability in beagle dog plasma at 1 mg/kg dosed in discrete format by LC-MS/MS method; assay type: ADME, organism-based, Canis lupus familiaris; settings: in vivo; method in brief: as §2
Canis familiaris [20] = test: Clearance in beagle dog plasma at 0.25 mg/kg, iv and 0.2 mg/kg, po administered in cassette format by LC-MS/MS method; assay type: ADME, organism-based, Canis lupus familiaris; settings: in vivo; method in brief: as §1
[21] = Half life in beagle dog plasma at 0.25 mg/kg, iv and 0.2 mg/kg, po by LC-MS/MS method; assay type: ADME, organism-based, Canis lupus familiaris; method in brief: as §1

Vd [1]: 0.8 L/kg
bioavailability [2]: < 1%
AUC [3]: 0.01 µM·h
Ki (Coagulation factor XI): 0.0024 µM
clearance [4]: 0.283 mL/min/kg
half-life [5]: 1.1 h
Compound: COC(=O)Nc1ccc(-c2cc([C@H](Cc3ccccc3)NC(=O)[C@H]3CC[C@H](CN)CC3)[nH]c(=O)c2)cc1
EC1.5 (Plasma): 0.4 µM

Vd [6]: 1.6 L/kg
bioavailability [7]: 34%
AUC [8]: 0.28 µM·h
clearance [9]: 5.6 mL/min/kg
Ki (Coagulation factor XI): 0.011 µM
half-life [10]: 3.7 h
Compound: COC(=O)Nc1ccc(-c2cc([C@H](Cc3ccccc3)NC(=O)/C=C/c3cc(Cl)ccc3-n3cnnn3)ccn2)cc1
EC1.5 (Plasma): 26 µM

Vd [11]: 3.9 L/kg
bioavailability [12]: 34%
AUC [13]: 0.267 µM·h
AUC (Canis familiaris [14]): 1.878 µM·h
Ki (Coagulation factor X): 1.13 µM
Ki (Prothrombin): > 13.3 µM
Ki (Trypsin): > 6.218 µM
Ki (Plasma kallikrein): 1.85 µM
Ki [15]: > 30.2 µM
Ki (Plasminogen): 12.5 µM
Ki [16]: 10.5 µM
Ki [17]: > 29.7 µM
Ki [18]: 29.5 µM
Ki (Coagulation factor VII): > 13.4 µM
Ki (Coagulation factor XI): 0.023 µM
F (Canis familiaris [19]): 53%
clearance (Canis familiaris [20]): 6.1 mL/min/kg
half-life [21]: 8 h
Compound: COC(=O)Nc1ccc(-c2ccnc([C@H](Cc3ccccc3)NC(=O)/C=C/c3cc(Cl)ccc3-n3cnnn3)c2)cc1
EC1.5 (Plasma): >40 µM
